Compound activity: PubChem BioAssay, several laboratories
NF-kB neuron act = NF-kB expression increase, human neuronal cells | NF-kB reporter expression; hits give high values | fold change at 12.5 µM | actives 1.6% (n = 190,000) | AID 1239; in the data active means fold change above about 3.3
STAT1 activator = increases IFN-gamma driven STAT1 reporter signal. NIH 3T3 STAT1-luciferase reporter, luminescence; 100% = IFN-gamma alone, no compound. activation (% of control), % at 5.5 µM. actives 2.6% (n = 200,000). AID 932;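 active means activation above the screen-wide mean activation plus 3 SD, cut at about 130% in these data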;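 further: raw ratio to IFN-gamma control signal so 100% means no change and 0% no light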
STAT3 inh-1 = inhibitors of IL-6 induced STAT3 signaling; U3A cells, IL-6 STAT3-luciferase reporter, luminescence; host cell line lacks STAT1; inhibition, % at 5.5 µM; actives 0.89% (n = 190,000);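 active means inhibition above the mean inhibition across all screened compounds plus 3 SD, cut at about 44% in these data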;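 further: 0% = DMSO only wells and 100% = 100 µM nifuroxazide control wells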
APP 5'UTR act = activates APP 5'UTR luciferase reporter; SH-SY5Y APP 5'UTR luciferase reporter, luminescence; zero percent = DMSO vehicle wells; activation, % at 2 µM; actives 1% (n = 190,000); AID 1276;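 active means activation above a set limit, based on mean plus 3 SD of controls, cut at about 140% in these data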
STAT1 inh = STAT1 signaling inhibition. actives 0.35% (n = 200,000). inhibition, % at 5.5 µM. AID 920. NIH 3T3 STAT1-luciferase reporter, IFN-gamma, luminescence;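 active means inhibition above a set limit, the mean inhibition across all tested compounds plus 3 SD, cut at about 34% in these data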;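 further: 0% = IFN-gamma with DMSO and 100% = IFN-gamma with 300 µM nifuroxazide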
STAT3 act = activators of IL-6 induced STAT3 signaling | activation (% of control), % at 5.6 µM | U3A cells, IL-6 STAT3-luciferase reporter, luminescence; 100% = signal with IL-6 EC80 alone | actives 0.91% (n = 190,000);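 active means activation above the screen-wide mean of compound activation plus 3 SD, cut at about 130% in these data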;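 further: 0% = background luminescence of wells with medium and substrate only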
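Material: human U3A cells carrying STAT3-luciferase construct. Measured by: reporter luminescence signal. Timing: compound 1 h, then IL-6 6 h at 37 °C.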
STAT3 inh-2 = confirmation of STAT3 signaling inhibitors; U3A cells, IL-6 STAT3 luciferase reporter, luminescence; cell line lacks STAT1; actives 45% (n = 1,200); AID 1265; inhibition, % at 5.7 µM; shares compounds with STAT3 inh-1;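 active means inhibition above the hit cutoff computed for the primary STAT3 screen, cut at about 44% in these data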;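 further: 0% = IL-6 plus DMSO and 100% = IL-6 plus nifuroxazide control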
NFkB inh 2 = counter-screen for STAT3 inhibitors: NF-kappaB inhibition | shares compounds with STAT3 inh-1 | HEK293T NF-kB luciferase reporter, TNF-alpha induced | inhibition, % at 5.7 µM | actives 36% (n = 1,200) | AID 1308;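 active means inhibition above the mean of solvent-only control wells plus 3 SD, cutoff set per campaign, cut at about 13% in these data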;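 further: 0% = TNF-alpha with DMSO and 100% = TNF-alpha with MG high control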
STAT1 inh 2 = inhibits STAT1, counter-screen to STAT3 inhibitors. inhibition, % at 5.7 µM. AID 1317. NIH 3T3 STAT1-luciferase reporter, IFN-gamma induced, luminescence. shares compounds with STAT3 inh-1. actives 27% (n = 1,200);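 active means inhibition above the mean plus 3 SD of solvent-only control wells, limit set per screening run, cut at about 16% in these data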;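 further: 0% = DMSO with IFN-gamma and 100% = nifuroxazide control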
Active calls of the source: *. Only some compounds are listed: those with a hit (about 4.9% of all), similar ones and a draw of the others.

Results for CC1CCc2cc(F)ccc2N1C(=O)C12CCC(C)(C(=O)O1)C2(C)C (centres undefined) ?
NF-kB neuron act: 1.6; STAT1 activator: 91; STAT3 inh-1: 11; APP 5'UTR act: 4; STAT1 inh: 9; STAT3 act: 98

How did Nc1nnc(-c2ccc(Cl)c(Cl)c2)s1 do in these assays?
NF-kB neuron act: 1.5; STAT1 activator: 119; STAT3 inh-1: 18; APP 5'UTR act: 1; STAT1 inh: -21; STAT3 act: 87

How did COc1cccc(OC)c1C(=O)Nc1ccc2c(c1)Cc1ccccc1-2 do in these assays?
NF-kB neuron act: 1.9; STAT1 activator: 102; STAT3 inh-1: 19; APP 5'UTR act: 54; STAT1 inh: -3; STAT3 act: 93

What do the screens show for `C=CCn1c(C)cc(C(=O)COC(=O)CNC(=O)c2ccccc2)c1C`?
NF-kB neuron act: 0.63; STAT1 activator: 72; STAT3 inh-1: 46*; APP 5'UTR act: 13; STAT1 inh: 31; STAT3 act: 62; STAT3 inh-2: -26; NFkB inh 2: 0; STAT1 inh 2: -68

What do the screens show for `Cc1cc(N2CCOCC2)n2ncc(-c3ccccc3)c2n1`?
NF-kB neuron act: 0.81; STAT1 activator: 71; STAT3 inh-1: 66*; APP 5'UTR act: 142*; STAT1 inh: 32; STAT3 act: 47; STAT3 inh-2: 23; NFkB inh 2: 5; STAT1 inh 2: -79

What do the screens show for `C[C@H]1O[C@@H](O[C@H]2[C@@H](O)C[C@H](O[C@H]3[C@@H](O)C[C@H](O[C@H]4CC[C@@]5(C)[C@H](CC[C@@H]6[C@@H]5C[C@@H](O)[C@]5(C)[C@@H](C7=CC(=O)OC7)CC[C@]65O)C4)O[C@@H]3C)O[C@@H]2C)C[C@H](O)[C@@H]1O`?
NF-kB neuron act: 0.75; STAT1 activator: 126; STAT3 inh-1: 87*; APP 5'UTR act: -94; STAT1 inh: -29; STAT3 act: 25; STAT3 inh-2: 82*; NFkB inh 2: -7; STAT1 inh 2: -16

How did COc1cccc(N2C(=O)CC(N3CCC(C(N)=O)(N4CCCCC4)CC3)C2=O)c1 (centres undefined) do in these assays?
NF-kB neuron act: 1.1; STAT1 activator: 100; STAT3 inh-1: -4; APP 5'UTR act: 15; STAT1 inh: 0; STAT3 act: 107

What do the screens show for `CC(=O)Nc1ccc2oc(-c3ccccc3Br)nc2c1`?
NF-kB neuron act: 7.3*; STAT1 activator: 122; STAT3 inh-1: 48*; APP 5'UTR act: 162*; STAT1 inh: -24; STAT3 act: 65; STAT3 inh-2: 12; NFkB inh 2: -38; STAT1 inh 2: -127

What do the screens show for `Cc1cc(C)n2ncc(C(=O)NCc3ccc(Cl)cc3)c2n1`?
NF-kB neuron act: 0.89; STAT1 activator: 104; STAT3 inh-1: 4; APP 5'UTR act: 4; STAT1 inh: -4; STAT3 act: 97

What do the screens show for `Cc1ccc(C)c(N=Nc2ccc(O)c3ncccc23)c1`?
NF-kB neuron act: 0.56; STAT1 activator: 83; STAT3 inh-1: 46*; APP 5'UTR act: -33; STAT1 inh: 17; STAT3 act: 63; STAT3 inh-2: -23; NFkB inh 2: -22; STAT1 inh 2: -41

Results for O=C(N=Nc1c(O)[nH]c2ccccc12)c1ccc2c(c1)OCO2 ?
NF-kB neuron act: 2.3; STAT1 activator: 69; STAT3 inh-1: 62*; APP 5'UTR act: 106; STAT1 inh: 33; STAT3 act: 52; STAT3 inh-2: 25; NFkB inh 2: 10; STAT1 inh 2: -15

Results for CCN(c1ccccc1)S(=O)(=O)c1ccc(NC(=O)c2ccco2)cc1 ?
NF-kB neuron act: 0.84; STAT1 activator: 103; STAT3 inh-1: 5; APP 5'UTR act: -3; STAT1 inh: -6; STAT3 act: 98

Results for O=C(COC(=O)Cc1ccccc1F)Nc1ccc(SC(F)F)cc1 ?
NF-kB neuron act: 1.1; STAT1 activator: 104; STAT3 inh-1: -2; APP 5'UTR act: 9; STAT1 inh: -5; STAT3 act: 100

How did Nc1nccc(/C=C/c2c(F)cccc2Cl)n1 do in these assays?
NF-kB neuron act: 1.6; STAT1 activator: 122; STAT3 inh-1: 27; APP 5'UTR act: 27; STAT1 inh: -25; STAT3 act: 81

Results for O=C(CSc1nnc(Cn2nnc3ccccc32)o1)N(Cc1ccc(Cl)cc1)c1ccccc1 ?
NF-kB neuron act: 0.69; STAT1 activator: 95; STAT3 inh-1: 53*; STAT1 inh: 18; STAT3 act: 55; STAT3 inh-2: 45*; NFkB inh 2: 13*; STAT1 inh 2: 19*

What do the screens show for `Cc1ccc(NC(=O)Cc2nn(C)c(=O)c3ccccc23)cc1F`?
NF-kB neuron act: 0.87; STAT1 activator: 80; STAT3 inh-1: 85*; APP 5'UTR act: -8; STAT1 inh: 30; STAT3 act: 30; STAT3 inh-2: 77*; NFkB inh 2: 25*; STAT1 inh 2: 23*

Results for CN(C)c1ccc(/C=c2\sc3n(c2=O)CCCN=3)cc1 ?
NF-kB neuron act: 5.7*; STAT1 activator: 150*; STAT3 inh-1: 64*; APP 5'UTR act: 142*; STAT1 inh: -55; STAT3 act: 46; STAT3 inh-2: 11; NFkB inh 2: -20; STAT1 inh 2: -179

How did Cc1ccc(CNC(=O)c2cc3c(C)nc4ccccc4c3o2)cc1 do in these assays?
NF-kB neuron act: 0.42; STAT1 activator: 79; STAT3 inh-1: 54*; APP 5'UTR act: -7; STAT1 inh: 23; STAT3 act: 59; STAT3 inh-2: 43; NFkB inh 2: 9; STAT1 inh 2: 24*

What do the screens show for `COc1ccc(OC)c(NC(=O)c2nc3ccccc3s2)c1`?
NF-kB neuron act: 0.9; STAT1 activator: 121; STAT3 inh-1: -10; APP 5'UTR act: 39; STAT1 inh: -26; STAT3 act: 109

How did CC(NC(=O)c1cc(-c2ccc(Br)cc2)on1)c1ccccc1 (centres undefined) do in these assays?
NF-kB neuron act: 1.2; STAT1 activator: 99; STAT3 inh-1: 12; APP 5'UTR act: -8; STAT1 inh: 1; STAT3 act: 91

What do the screens show for `Cc1ccn2cc(-c3ccc4c(c3)NC(=O)CO4)nc2c1`?
NF-kB neuron act: 1.1; STAT1 activator: 114; STAT3 inh-1: 46*; APP 5'UTR act: 120; STAT1 inh: -18; STAT3 act: 66; STAT3 inh-2: 19; NFkB inh 2: -25; STAT1 inh 2: -76
